{"source": "PubChem BioAssay AID1515", "about": "(The Scripps Research Institute Molecular Screening Center, 2009)", "note": "Out of some 220,000 compounds screened, about 440 (0.2%) were called active.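 Rule for the calls: active = inhibition above the campaign mean of all tested compounds plus 3 SD (cut at about 14% in these data); inactive = the rest.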 Many of the other results were omitted from the sample, so actives are more common in it than they were.", "data": [{"target": "Serine hydrolase RBBP9 (Homo sapiens) (UniProt O75884)", "sequence (O75884 whole entry, looked up)": "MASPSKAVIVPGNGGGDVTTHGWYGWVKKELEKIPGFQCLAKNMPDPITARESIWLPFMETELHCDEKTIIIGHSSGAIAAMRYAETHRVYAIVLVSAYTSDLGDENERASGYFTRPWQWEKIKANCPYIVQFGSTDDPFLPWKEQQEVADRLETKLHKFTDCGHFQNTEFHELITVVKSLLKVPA", "test": "human RBBP9 inhibitors, primary screen, biochemical, fluorescence polarization, FP-Rh probe, HTS (AID 1515);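 note: plate controls were DMSO wells with RBBP9 for no effect and wells lacking RBBP9 protein for full effect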", "conditions": "recombinant RBBP9, FP-Rh probe fluorescence polarization; at 7.94 µM; stronger effect = higher value", "summary_of_the_method": "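system = RBBP9 protein | input = RBBP9 at 2.5 µM in dispensed solution, before mixing | measured by = fluorescence polarization (mP), excitation 525 nm, emission 598 nm | incubation = enzyme-compound preincubation 30 min, then probe labeling 45 min, 25 °C | buffer or medium = Tris-NaCl-Pluronic buffer, pH 8.0 | compound = single dose 7.94 µM | also added = FP-Rh probe, 375 nM dispensing solution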", "values": [{"smiles": "Cc1cc(CO)nn1-c1ccc([N+](=O)[O-])cc1", "inhibition": "-1.67% (inactive)"}, {"smiles": "CC(C)(C)Nc1c(N)c(=O)oc2ccccc12", "inhibition": "-7.21% (inactive)"}, {"smiles": "COc1ccc(NC(C)=O)cc1NC(=O)CN1CCN(C2c3ccccc3-c3ccccc32)CC1", "inhibition": "-0.61% (inactive)"}, {"smiles": "Cc1ccc(OCC(=O)N2CCN(C(=O)c3cccnc3)CC2)cc1", "inhibition": "-7.21% (inactive)"}, {"smiles": "COc1ccc(S(=O)(=O)Nc2ccc(O)c(Sc3nc4ccccc4s3)c2)cc1", "inhibition": "-4.18% (inactive)"}, {"smiles": "COCCOC(=O)C1=C(C)Nc2nc(C)nn2C1c1ccccc1", "note": "(stereo not given)", "inhibition": "0.85% (inactive)"}, {"smiles": "CC(C)(C)C(=O)NC(NC(=S)Nc1ccc(S(N)(=O)=O)cc1)C(Cl)(Cl)Cl", "note": "(stereo not given)", "inhibition": "-7.24% (inactive)"}, {"smiles": "COc1cc2c3c(c1)/C(=C1/SC(=S)NC1=O)C(=O)N3C(C)(C)C=C2C", "inhibition": "-0.69% (inactive)"}, {"smiles": "COc1ccc(C2CC(c3ccccc3)=NN2C(=O)CSc2nccc(=O)[nH]2)cc1", "note": "(stereo not given)", "inhibition": "-13.6% (inactive)"}, {"smiles": "CCSc1ccccc1C(=O)Nc1ccc2c(c1)OCO2", "inhibition": "-7.81% (inactive)"}, {"smiles": "Cc1ccnc(-n2sc3ccccc3c2=O)n1", "inhibition": "43.2% (active)"}, {"smiles": "N#Cc1c(NC(=O)C2CC(Cl)=CCC2C(=O)O)sc2c1CCCCC2", "note": "(stereo not given)", "inhibition": "-6.51% (inactive)"}, {"smiles": "COc1ccc(N2C(=O)C3CCCN3C2c2cccs2)cc1", "note": "(stereo not given)", "inhibition": "-3.07% (inactive)"}, {"smiles": "CC(OC(=O)c1ccc(NS(=O)(=O)c2ccc3[nH]c(=O)[nH]c3c2)cc1)C(=O)Nc1cccc(Cl)c1Cl", "note": "(stereo not given)", "inhibition": "-24.3% (inactive)"}, {"smiles": "CC1=C(C(=O)Nc2cc(C)ccn2)C(c2cnn(C)c2)C2=C(CC(c3ccccc3)CC2=O)N1", "note": "(stereo not given)", "inhibition": "-4.73% (inactive)"}, {"smiles": "Cc1ccc(C)c(S(=O)(=O)N2CCN(CC(=O)Nc3ccc([N+](=O)[O-])cc3)CC2)c1", "inhibition": "-5.91% (inactive)"}, {"smiles": "Cc1ccnc(Nc2nc3ccccc3s2)n1", "inhibition": "-1.41% (inactive)"}, {"smiles": "COC(=O)c1cccc(NS(C)(=O)=O)c1", "inhibition": "2.15% (inactive)"}, {"smiles": "CC1(C)CC2CC(C)(CN2c2ncnc3ccc(Br)cc23)C1", "note": "(stereo not given)", "inhibition": "-2.76% (inactive)"}, {"smiles": "Cc1cc(C)c[n+](-c2nc3ccccc3nc2[N-]S(=O)(=O)c2cccs2)c1", "inhibition": "-7.26% (inactive)"}, {"smiles": "COc1cc(/C=N/NC(=O)Nc2ccccc2)ccc1OCCOc1ccccc1C", "inhibition": "65.1% (active)"}, {"smiles": "COc1ccc(-c2nnn(Cc3nc(N)nc(N4CCCCC4)n3)n2)cc1", "inhibition": "-9.6% (inactive)"}, {"smiles": "Nn1c(Cc2cccc3ccccc23)nnc1SCC(=O)N1CC(=O)Nc2ccccc21", "inhibition": "15.1% (active)"}, {"smiles": "COC(=O)CC(=O)N1CCN(c2ccc(Cl)c(Cl)c2)CC1", "inhibition": "0.17% (inactive)"}, {"smiles": "COc1ccc(-n2nnnc2SCC(=O)NCc2cccs2)cc1", "inhibition": "-4.68% (inactive)"}, {"smiles": "Cc1ccc(CN2CCN(Cc3ccccc3-c3ccco3)CC2CCO)o1", "note": "(stereo not given)", "inhibition": "-3.63% (inactive)"}, {"smiles": "CCC(=O)c1ccc(OCC(O)CN2CCN(c3cccc(C(F)(F)F)c3)CC2)cc1", "note": "(stereo not given)", "inhibition": "17.3% (active)"}, {"smiles": "Cc1ccc2cc(CCNC(=O)c3c(-c4ccccc4Cl)noc3C)c(=O)[nH]c2c1", "inhibition": "-1.48% (inactive)"}, {"smiles": "COC(=O)c1cc(NC2c3ccccc3C(=O)N2c2ccc(Cl)cn2)cc(C(=O)OC)c1", "note": "(stereo not given)", "inhibition": "2.1% (inactive)"}, {"smiles": "CCC(=O)c1ccc(OCC(O)CN2CC(C)OC(C)C2)cc1", "note": "(stereo not given)", "inhibition": "-8.04% (inactive)"}, {"smiles": "CC[n+]1c(C)n(-c2ccccc2)c2ccc(NC(C)=O)cc21", "inhibition": "-7.36% (inactive)"}, {"smiles": "O=C(NCCCn1ccnc1)C(=O)NCC1OCCN1S(=O)(=O)c1cc(F)ccc1F", "note": "(stereo not given)", "inhibition": "-2.12% (inactive)"}, {"smiles": "CCCC(NC(=O)c1ccco1)c1nc2ccccc2[nH]1", "note": "(stereo not given)", "inhibition": "0.23% (inactive)"}, {"smiles": "N#Cc1cc([N+](=O)[O-])ccc1Oc1cccc(/C=N/NC(=O)c2ccc(Cl)cc2)c1", "inhibition": "1.74% (inactive)"}, {"smiles": "Cc1ccc(C(=O)N2CCN(S(=O)(=O)N3CCOCC3)CC2)cc1", "inhibition": "0.85% (inactive)"}, {"smiles": "Cc1cc([N+](=O)[O-])nn1Cc1ccc(F)cc1", "inhibition": "16.8% (active)"}, {"smiles": "CN(C)c1ccc(C=NCCc2ccc(S(N)(=O)=O)cc2)cc1", "inhibition": "-3.47% (inactive)"}, {"smiles": "O=C1CC(c2ccccc2)=NN1c1ccc([N+](=O)[O-])cc1", "inhibition": "-12.2% (inactive)"}, {"smiles": "CCNC(=S)NNC(=O)C1CCN(Cc2ccccc2)CC1", "inhibition": "-3.59% (inactive)"}, {"smiles": "O=C(CCC1CCCN(Cc2ccc(O)c(Cl)c2)C1)NCc1ccccc1F", "note": "(stereo not given)", "inhibition": "-3.09% (inactive)"}, {"smiles": "O=C(Cc1cccs1)N/N=C/c1ccc(OCc2ccccc2)cc1", "inhibition": "-9.96% (inactive)"}, {"smiles": "Cc1cc([N+](=O)[O-])nn1CC(=O)Nc1ccc(Cc2ccncc2)cc1", "inhibition": "-7.35% (inactive)"}, {"smiles": "O=[N+]([O-])c1c(NCCO)cc(Sc2nc3ccccc3s2)c2nonc12", "inhibition": "16.6% (active)"}, {"smiles": "Cc1ccccc1NS(=O)(=O)CCCCC(Cl)(Cl)Cl", "inhibition": "2.33% (inactive)"}, {"smiles": "COc1ccc2c(c1)C(C)=CC(C)(C)N2C(=O)CNCc1ccc2c(c1)OCO2", "inhibition": "0.21% (inactive)"}, {"smiles": "CN1CCN(C(c2cc3cc4c(cc3[nH]c2=O)OCCO4)c2nnnn2C2CCCC2)CC1", "note": "(stereo not given)", "inhibition": "-9.4% (inactive)"}, {"smiles": "CC(C)OCC(O)CN1CCN(C(c2ccccc2)c2ccccc2)CC1", "note": "(stereo not given)", "inhibition": "2.7% (inactive)"}, {"smiles": "CCOC(=O)N1CCN(C(=S)Nc2ccc(C)cc2C)CC1", "inhibition": "-5.94% (inactive)"}, {"smiles": "CC1=CC(C)(C)N(C(=O)CSc2nnc(-c3ccccc3)o2)c2ccc(C)cc21", "inhibition": "-8.58% (inactive)"}, {"smiles": "Cc1onc(-c2ccccc2Cl)c1C(=O)OCC(=O)c1ccccc1", "inhibition": "-7.59% (inactive)"}, {"smiles": "CCC(=O)Nc1c(C)n[nH]c1C", "inhibition": "-4.5% (inactive)"}, {"smiles": "Cc1ccc(-c2nc(C#N)c(NCCCn3ccnc3)o2)cc1", "inhibition": "-5.98% (inactive)"}, {"smiles": "CN(C)c1nnnn1-c1ccc(Cl)cc1", "inhibition": "3.3% (inactive)"}, {"smiles": "O=C(CN1CCN(c2ccc(Cl)cc2)CC1)NCc1cccs1", "inhibition": "-5.55% (inactive)"}, {"smiles": "Cc1ccc(S(=O)(=O)/N=C(\\CN2CCOCC2)N2CCOCC2)cc1", "inhibition": "5.6% (inactive)"}, {"smiles": "CCCc1nc2oc3c(OCC)ncnc3c2c2c1COC(C)(C)C2", "inhibition": "-0.01% (inactive)"}, {"smiles": "COC(=O)C1=C(C)N(C)C(=O)NC1c1ccc([N+](=O)[O-])o1", "note": "(stereo not given)", "inhibition": "4.8% (inactive)"}, {"smiles": "COc1ccccc1N1CCN(CC(=O)NCCc2ccc(S(N)(=O)=O)cc2)CC1", "inhibition": "0.48% (inactive)"}, {"smiles": "Cc1cccc(C)c1NC(=O)C1CCCN1C(=O)OC(C)(C)C", "note": "(stereo not given)", "inhibition": "-5.32% (inactive)"}, {"smiles": "COc1ccc(-n2nnnc2SCc2nc(N)nc(N3CCOCC3)n2)cc1", "inhibition": "14.8% (active)"}]}]}
